# Measles CPE: protection of cells from measles virus; AID 841; protection (pct of control), % at 4 µM; Measles virus-infected cells, CPE protection, absorbance; 140,000 compounds, 1.5% hits; in the data active means protection mostly above about 24%, no sharp cut-off; inactive means mostly below about 26%
# FLuc stim CS: affects firefly luciferase, flagging false hits in luciferase stimulation screens. P08659. ATPlite luciferase biochemical, luminescence, 10 min; 0 = ATP-free wells, 1 = DMSO control. activation factor at 10 µM. 200,000 tested, under 10 active. AID 1027;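 active means luciferase activation factor, scaled between plate controls, of at least 2 with compound at 10 µM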
#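 Assay system: Luciferase/luciferin reagent mix; Medium: PBS as buffer for the ATP substrate; Dosing: test compounds dosed from 2 mM stocks in 100% DMSO; Times: 10 min, room temperature; Signal: luminescence from luciferase reaction; Read-out: luciferase activation; Controls: No-ATP low control, compound-free enzyme-plus-ATP high control.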
# FLuc inhib CS: counter-screen for luciferase assay inhibitors: firefly luciferase inhibition | ATPLite firefly luciferase biochemical luminescence, 10 min | 200,000 compounds, 1.5% hits | inhibition, % at 10 µM | AID 1006 | P08659;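 active means inhibition above about 50% when tested at 10 µM, limit read from the data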
# ABCG2 block: human ABCG2 inhibition, ABCB1 as counter-screen; inhibition, % at 6.6 µM; AID 1325; Q9UNQ0; 190,000 compounds, 0.1% hits; IgMXP3 cells, JC-1 efflux, flow cytometry;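 active means inhibition above 80%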;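 further: 0% = DMSO and 100% = nicardipine control wells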
# Target sequence (Q9UNQ0 whole entry, looked up): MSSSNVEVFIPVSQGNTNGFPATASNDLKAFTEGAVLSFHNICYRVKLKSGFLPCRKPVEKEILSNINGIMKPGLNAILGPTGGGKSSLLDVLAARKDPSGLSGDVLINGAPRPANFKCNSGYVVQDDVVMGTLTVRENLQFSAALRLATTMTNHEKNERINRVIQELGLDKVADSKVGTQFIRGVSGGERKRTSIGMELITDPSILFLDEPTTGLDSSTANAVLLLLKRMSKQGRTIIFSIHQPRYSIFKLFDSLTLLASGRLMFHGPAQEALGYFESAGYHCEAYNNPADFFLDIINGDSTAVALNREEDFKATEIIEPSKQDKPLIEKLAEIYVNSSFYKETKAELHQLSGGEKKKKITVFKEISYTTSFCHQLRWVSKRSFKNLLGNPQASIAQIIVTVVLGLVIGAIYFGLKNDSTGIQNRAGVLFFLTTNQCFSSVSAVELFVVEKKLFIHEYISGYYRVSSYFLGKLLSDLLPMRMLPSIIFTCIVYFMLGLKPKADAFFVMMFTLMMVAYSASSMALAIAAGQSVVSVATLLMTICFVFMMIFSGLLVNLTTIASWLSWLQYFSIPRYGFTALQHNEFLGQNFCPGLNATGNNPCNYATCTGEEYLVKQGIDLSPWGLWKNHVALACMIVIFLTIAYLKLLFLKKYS
#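 Test system: IgMXP3 cells (ABCG2) mixed with DDAO far-red-labelled CCRF-Adr cells (ABCB1). Reagent: JC-1 transporter substrate. Compound dosing: single test compound dose, 6.6 µM final. Times: 10 min compound exposure, 25 °C. Detection: flow cytometry of retained JC-1 fluorescence. Read-out basis: efflux inhibition in percent versus controls. Controls: nicardipine and DMSO wells.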
# DTT redox prof: compounds producing H2O2 with reducing agent – biochemical, NIH compound library profiling, artefact control for MLSCN library redox annotation, primary screen. DTT-dependent redox cycling H2O2, phenol red/HRP absorbance; 100% = 100 µM peroxide control, 0% = buffer. activation, % at 10 µM. 200,000 compounds, 0.03% hits. AID 878;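 active means activation of at least 50% relative to the plate's high and low controls in the primary single-dose screen; inactive means activation below 50%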;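 further: compound incubated with DTT at 0.8 mM final as the reducing agent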
# ABCB1 block: human ABCB1 inhibition, ABCG2 as counter-screen; CCRF-Adr cells, JC-1 efflux, flow cytometry; P08183; 190,000 compounds, 0.067% hits; inhibition, % at 6.6 µM; AID 1326; in the data active means inhibition above about 40%;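 further: 0% = vehicle and 100% = reference inhibitor; higher value means more JC-1 retained so stronger ABCB1 efflux block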
# An asterisk follows results filed as active; . = no result shown. An excerpt weighted towards active compounds, which were near 2.7% of everything screened.
SMILES,Measles CPE,FLuc stim CS,FLuc inhib CS,ABCG2 block,DTT redox prof,ABCB1 block
COc1ccc2sc(NC(=O)c3ccco3)nc2c1,15,0.1,88*,5,-1,1
Cc1nn(-c2ccccc2)c(Cl)c1/C=N/NC(=O)c1ccccc1NS(=O)(=O)c1cccs1,14,0.9,8,-2,0,0
COCC(=O)n1nc(-c2ccccc2)nc1NCc1ccc(N(C)C)cc1,.,1,-4,7,0,0
Cc1csc(NC(=O)c2cc3c(s2)CCCC3)n1,2,0.1,94*,31,0,1
O=c1c2c3c(sc2nc2n1N=C(c1cccs1)CS2)CCCC3,5,0.2,76*,-7,-1,-1
Cc1cc(C)n(-c2nnc(NC(C)(C)C)nn2)n1,12,0.5,53*,-3,0,-1
CCN(CC)S(=O)(=O)c1ccc(Cl)c(C(=O)Oc2cccc(-c3cnc4ccccc4n3)c2)c1,31*,1,-5,17,-1,2
O=C(COC(=O)c1cc(F)cc(F)c1)Nc1cccnc1Cl,.,1,-2,8,0,0
Cc1ccc(-c2cn3nc(C)c(C)nc3n2)cc1,10,0.2,75*,8,0,1
Cc1cccc2c1CC(C)(C)N/C2=C\C(N)=O,5,1.1,-9,2,0,0
CCc1cc(OCCCCNCc2ccccc2)ccc1Cl,2,1.1,-9,2,1,1
Cc1ccc(C(=O)Nc2nnc(SCC(=O)N3CCCc4ccccc43)s2)cc1,5,0,98*,2,0,0
COc1ccc(-c2cnnc(N/N=C/c3ccc(C)o3)n2)cc1,.,1,4,14,-1,1
COc1ccc(OCCC(=O)OCC(=O)Nc2ccc(Br)cc2)cc1,2,1,-2,4,0,0
COc1cccc2c(=O)n(CC(=O)Nc3ccccc3)ccc12,90*,1.1,-6,-1,-1,-2
Cc1nn(Cc2c(Cl)cccc2Cl)c(C)c1NC(=O)c1cc(C(C)C)on1,52*,1.1,-9,1,0,2
O=C(O)C1C2C=CC(C3CC23)C1C(=O)O (configuration not stated),5,1,-4,0,2,0
Cc1ccc(-c2noc(-c3ccccc3Br)n2)cc1,5,0.3,67*,7,3,1
CCOC(=O)N/N=C(/C)c1ccc([N+](=O)[O-])o1,83*,1.1,-7,2,3,0
CC(C)CNC(=O)c1cccc(NC(=O)c2ccc(Cl)c([N+](=O)[O-])c2)c1,7,1,-3,7,0,1
c1ccc(-c2noc(CC3CCCCC3)n2)nc1,.,0.5,52*,1,-1,0
CCOc1ccc(NC(=S)NC(=O)c2c(Br)cnn2C)c([N+](=O)[O-])c1,4,0.4,64*,8,-1,1
O=C1c2ccccc2-c2nnc(-c3ccccc3)cc21,7,0.2,81*,11,1,2
COC(=O)Cc1ccc(NC(=S)N2CCN(c3cc(Cl)ccc3C)CC2)cc1,.,1.1,-7,28,0,1
CC(C)(C)OC(=O)N1CCC2(CC1)C(C#N)=C(N)OC1=C2C(=O)CCC1,.,1.1,-10,-3,0,-1
SMILES,Measles CPE,FLuc stim CS,FLuc inhib CS,ABCG2 block,DTT redox prof,ABCB1 block
COc1ccc2cc(-c3cc(C(=O)OCC(=O)Nc4c(C)n(C)n(-c5ccccc5)c4=O)c4ccccc4n3)ccc2c1,14,0.1,94*,-9,0,-2
Cn1nc(C(=O)NNc2c(F)c(F)cc(F)c2F)c2ccccc2c1=O,.,1.1,-6,5,0,1
Cc1nn(-c2ccccc2)c(Cl)c1/C=N/NC(=O)c1cccnc1,44*,0.7,27,5,-1,-1
O=C(c1ccc(Br)cc1)N1CCN(S(=O)(=O)c2ccccc2)CC1,26,1,-2,3,0,1
Cc1ccc(N2CCN(C3=NC(=O)/C(=C\c4cn[nH]c4-c4ccccc4)S3)CC2)cc1,9,1,3,8,0,2
Cc1cccc(NC(=S)NC(=O)c2ccco2)n1,4,0.9,12,-3,0,0
Cc1cccc(S(=O)(=O)NNC(=O)Cc2cccn2C)c1,.,1,-2,0,-1,0
COc1ccc(-c2cc(=O)oc3cc(OC(=O)C4CCCCC4)c(Cl)cc23)cc1,11,1,-2,1,0,1
N#Cc1ccccc1NC(=O)c1ccc2c(Cl)c3c(nc2c1)CCCC3,3,0.5,50*,46,0,0
O=C1CC(N2CCOCC2)C(=O)N1CCc1ccccc1 (configuration not stated),15,1.1,-9,1,2,0
CC1=CCC2C(=O)N(c3ccc(OC(=O)c4ccco4)cc3)C(=O)C2C1 (configuration not stated),.,1.1,-8,0,0,0
O=C1c2cccnc2-c2ncccc21,46*,1,-1,2,0,0
CCCS(=O)(=O)N1CCN(c2cc3c(cc2[N+](=O)[O-])n(C)c(=O)n3C)CC1,.,1.1,-14,5,1,1
O=C(Nc1ccc(N2CCCC2)c(S(=O)(=O)Nc2cccc(C(F)(F)F)c2)c1)c1cccs1,6,1,-3,-7,0,0
CCOc1ccc(C(=O)Nc2ccc3c(c2)OCCO3)cc1OC,13,0.4,60*,3,2,0
COc1ccc(-c2nnc(SCC(=O)c3cc(C)n(Cc4cccs4)c3C)o2)cc1,7,1,0,0,3,0
Cc1cccc2sc(NNC(=O)c3ccc4c(c3)OCCO4)nc12,37*,1.1,-7,-1,0,0
Cc1ccc(-c2cn3c(n2)SCC3)cc1,.,0.5,45,1,-2,0
Clc1ccc2nc(-c3ccc(Br)s3)cn2c1,1,0.2,78*,15,-3,0
CC(/C=N/NC(=O)c1ccco1)=C\c1ccccc1,.,0.1,90*,2,0,0
CN(C)S(=O)(=O)c1ccc(NC(=O)CN2CCCc3ccccc32)cc1,.,1,-5,2,-1,1
Cc1ccc(-c2cc(C(=O)N3CCN(c4ncccn4)CC3)c3ccccc3n2)cc1,4,0.4,62*,22,0,4
Cc1cccc(C(C)(C)C)c1OCCn1ccnc1,26*,1,-4,3,2,1
CC(C)c1ccc(OCC(=O)Nc2ccc(OC(F)(F)F)cc2)cc1,35*,1,-1,6,1,0

# Assay outcomes (PubChem BioAssay)
